Bioassay records deposited in PubChem by Broad Institute.
C-LANA FP: KSHV C-LANA DNA binding inhibition; MBP-C-LANA/FAM-LBS DNA binding, fluorescence polarization; inhibition, % at 9 µM; 340,000 compounds, 0.078% hits;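 active = highest replicate inhibition at or above 60% at 9 µM, even if other replicates fall short; inactive = all replicates below 60% inhibition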
CAL PDZ FP-1: blocks peptide binding to human CAL PDZ domain. Q9HD26. purified CAL PDZ, TMR-peptide fluorescence polarization, 1 h. inhibition, % at 20 µM. 330,000 compounds, 0.02% hits. AID 504414;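 active = highest replicate inhibition of at least 40%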
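material = purified tagged CAL PDZ domain construct (CerCALP) | compound dosing = 20 µM, one dose | times = 1 h at RT | measured by = fluorescence polarization from S- and P-plane intensities, G-factor corrected | read-out = inhibition from polarization loss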
miR122 inh: inhibitors of miR-122 in Huh7 cells. activation (reporter increase), % at 12.5 µM. Huh7 miR-122 Renilla luciferase sensor, 48 h; neutral wells = 0, positive control = 100. 340,000 compounds, 0.3% hits;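 active = mean replicate activation score at least 90 and every replicate individually at or above 90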;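 note: higher luciferase means less miR-122 activity so hits act as miR-122 inhibitors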
CAL PDZ FP-2: inhibitors of human CAL PDZ peptide binding; 300,000 compounds, 0.92% hits; AID 602252; purified CAL PDZ, TMR-peptide fluorescence polarization, 1 h; inhibition, % at 24.9 µM; Q9HD26;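 active = mean inhibition of at least 30% with at least half of replicates also reaching 30%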
Keap1-Nrf2 PPI: inhibitors of human Keap1-Nrf2 protein-protein interaction. inhibition, % at 9.4 µM. Q14145. 340,000 compounds, 0.15% hits. Keap1 Kelch-Nrf2 peptide fluorescence polarization, 1536-well; in the data active = inhibition above about 12%;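 note: human Keap1 Kelch domain with fluorescein labeled Nrf2 9mer peptide probe; higher means more block of Keap1 binding to Nrf2 peptide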
Target sequence (Q14145 whole entry, looked up, the tested form may be a part): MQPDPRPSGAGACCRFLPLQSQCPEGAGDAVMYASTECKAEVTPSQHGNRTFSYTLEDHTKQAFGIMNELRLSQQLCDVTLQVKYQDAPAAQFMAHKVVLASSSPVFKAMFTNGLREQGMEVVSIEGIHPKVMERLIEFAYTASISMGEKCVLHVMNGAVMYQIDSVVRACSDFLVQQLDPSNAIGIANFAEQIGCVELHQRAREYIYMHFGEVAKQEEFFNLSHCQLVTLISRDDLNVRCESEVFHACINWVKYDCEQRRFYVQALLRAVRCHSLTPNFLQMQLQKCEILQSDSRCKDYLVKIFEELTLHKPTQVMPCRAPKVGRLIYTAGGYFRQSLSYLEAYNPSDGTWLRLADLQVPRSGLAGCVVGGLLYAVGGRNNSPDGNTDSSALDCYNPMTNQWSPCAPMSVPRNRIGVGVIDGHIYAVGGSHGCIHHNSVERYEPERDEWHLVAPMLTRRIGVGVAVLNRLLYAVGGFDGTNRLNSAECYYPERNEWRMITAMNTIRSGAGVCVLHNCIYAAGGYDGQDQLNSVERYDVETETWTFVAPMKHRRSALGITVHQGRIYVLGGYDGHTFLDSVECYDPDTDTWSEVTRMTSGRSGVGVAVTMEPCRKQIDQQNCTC
Numbers stand for hits; n = inactive; x = no result shown; + = active, no number. Sampled rows, rich in hits. Any-hit rate of the full collection: about 1.1%.

SMILES | C-LANA FP | CAL PDZ FP-1 | miR122 inh | CAL PDZ FP-2 | Keap1-Nrf2 PPI
O=C(NNC(=O)c1n[nH]c(=O)c2ccccc12)c1ccc(Br)cc1 | n | n | n | 109.4 | n
C[C@H]1CN([C@@H](C)CO)C(=O)Cc2cc(NC(=O)Nc3ccc(C(F)(F)F)cc3)ccc2O[C@@H]1CN(C)Cc1ccc(C(=O)Nc2ccccc2N)cc1 | x | x | n | x | x
CCN(CC(=O)NCc1cccs1)C(=O)c1ccccc1Cl | n | n | x | 51.8 | n
CCN1CCN(S(=O)(=O)CC2(C)C3CCC2(C)C(=O)C3Br)CC1 (configuration not stated) | n | n | x | 41 | n
Cc1ccc(C)c(N(CC(=O)N2CCCC2)S(C)(=O)=O)c1 | n | n | n | 76.5 | n
COC(=O)c1ccc(NC(=O)c2c(C(=O)Nc3ccccc3)sc3nc(C)cc(=O)n23)cc1 | n | n | x | 98.8 | n
CS(=O)(=O)Nc1nc2n(n1)C(c1ccccc1)C=C(c1ccc(Br)cc1)N2 (configuration not stated) | 74 | n | n | n | 35
CC(=O)NC(Cc1ccccc1)C(C)=O (configuration not stated) | n | n | n | 100 | n
O=S(=O)(O)c1ccc(N=NNc2ccc(Br)cc2)cc1 | n | n | n | 52 | n
COC(=O)/C(C#N)=C/c1ccc(-c2ccc(S(N)(=O)=O)cc2)o1 | n | n | n | 35.8 | n
COc1ccc(NC(=O)N(C)C[C@H]2Oc3c(NS(=O)(=O)c4ccc(F)cc4)cccc3C(=O)N([C@@H](C)CO)C[C@H]2C)cc1 | x | x | n | x | x
CN(C)/C=C1\C=C2C(=O)c3ccccc3N2C1=O | + | n | n | 56 | +
Cc1cccc2cc(-c3nc4ccc(C(=O)O)cc4[nH]3)c(=O)oc12 | n | x | x | 81 | n
Cc1cc(C)n(CC(=O)c2cccc([N+](=O)[O-])c2)n1 | n | n | n | 36 | n
CN(C)CCC(C(=O)c1ccccc1)c1ccccn1 (configuration not stated) | n | n | n | 85 | n
CC(C)=CC(=O)OCC(=O)Nc1cc([N+](=O)[O-])ccc1F | n | n | x | n | n
COc1ccc(C(=O)NCC(=O)OCC(=O)Nc2sccc2C#N)cc1OC | n | n | x | 61 | n
Cc1c(O)ccc(/C=N/Nc2ncccc2[N+](=O)[O-])c1O | n | n | x | n | n
Cc1ccc(/C=N/N(C)S(=O)(=O)c2ccc(C)cc2)cc1 | n | x | n | 49 | n
O=C(CSc1nnc(-c2c[nH]c3ccccc23)o1)NCC1CCCO1 (configuration not stated) | n | n | n | 44.0 | n
CC(=O)Nc1ccc(Oc2nc(-c3cccnc3)nc3sc4c(c23)CCCC4)cc1 | n | n | n | 67 | n
Cc1ccc(-n2nnnc2-c2ccccc2Br)cc1 | x | x | n | x | x
C[C@H]1CN([C@@H](C)CO)C(=O)c2cccc(NC(=O)c3cnccn3)c2O[C@H]1CN(C)Cc1ccc2c(c1)OCO2 | x | x | n | x | x
Cc1noc(C)c1COc1ccc(C(=O)OC(C)C(=O)Nc2ccc(S(=O)(=O)N3CCOCC3)cc2)cc1 (configuration not stated) | n | n | x | 54 | n
O=C(C[C@@H]1CC[C@@H]2[C@H](COC[C@@H](O)CN2Cc2ccccc2)O1)N[C@H]1CCN(Cc2ccccc2)C1 | x | x | n | x | x
SMILES | C-LANA FP | CAL PDZ FP-1 | miR122 inh | CAL PDZ FP-2 | Keap1-Nrf2 PPI
COc1ccccc1N(CC(=O)N1CCCC1)S(=O)(=O)c1ccc(C)cc1 | n | n | x | n | n
COc1ccc2[nH]c(O)c(N=NC(=O)c3ccc(NS(=O)(=O)c4cccs4)cc3)c2c1 | n | n | n | 46 | n
COCC#Cc1ccc2c(c1)O[C@@H](CN(C)Cc1ccc3c(c1)OCO3)[C@H](C)CN([C@H](C)CO)S2(=O)=O | x | x | n | x | x
Cc1noc(C)c1S(=O)(=O)Nc1ccc2c(c1)CC(=O)N([C@@H](C)CO)C[C@H](C)[C@@H](CN(C)S(C)(=O)=O)O2 | x | x | n | x | x
CN(C)CC(=O)Nc1ccc2c(c1)[C@@H]1C[C@@H](CC(=O)NCc3cccc(F)c3)O[C@@H](CO)[C@@H]1O2 | x | x | n | x | x
CN1CCN(C(=O)C[C@@H]2CC[C@@H]3[C@H](COC[C@H](O)CN3S(=O)(=O)c3cccc(Cl)c3)O2)CC1 | x | x | n | x | x
COc1ccc(N/N=C(/Oc2ccc([N+](=O)[O-])cc2)C(C)=O)cc1 | n | n | n | n | n
Cc1cc(C)cc(NC(=O)CSc2nc(=O)n(CCN3CCOCC3)c3c2CCCC3)c1 | n | n | x | 51.8 | n
CC1CN(CCOc2ccc(F)cc2)CC(C)O1 (configuration not stated) | n | n | n | 42 | n
Cc1noc(C)c1NC(=O)N(C)C[C@H]1Oc2c(NC(=O)C3CCOCC3)cccc2C(=O)N([C@@H](C)CO)C[C@H]1C | x | x | n | x | x
COc1ccc(Nc2nc3ccccc3n3cnnc23)cc1 | n | n | n | 60 | n
COc1ccc(NC(=O)Nc2ccc3c(c2)C(=O)N([C@H](C)CO)C[C@H](C)[C@H](CN(C)C(=O)CCCN(C)C)OCCCC[C@@H](C)O3)cc1 | x | x | n | x | x
N#Cc1cccc(S(=O)(=O)NCC(=O)NCCCc2ccccc2)c1 | n | n | n | x | n
COc1ccc(N(Cc2ccccc2)S(=O)(=O)c2cccc(C(=O)NC3=NCCS3)c2)cc1 | n | x | 119 | n | n
NC(=S)N=Nc1c(O)[nH]c2ccc(F)cc12 | n | n | x | n | n
COc1ccc(C2(c3ccc(OC)cc3)NC(=O)N(CC(=O)Nc3ccc(C(N)=O)cc3)C2=O)cc1 | n | n | n | n | n
CCOC(=O)Nc1ccc(S(=O)(=O)Nc2nc(C)cc(C)n2)cc1 | n | n | n | x | n
COc1ccc(CNC(=O)C(c2ccc(C)o2)N(Cc2cccs2)C(=O)Cc2cccs2)cc1 (configuration not stated) | n | n | 158.3 | x | n
CNc1c2cccc(C)c2nc2c(C(=O)NCCN(C)C)cccc12 | 61 | n | x | n | n
C[C@H](CO)N1C[C@H](C)[C@H](CN(C)S(=O)(=O)c2ccc(Cl)cc2)Oc2ccc(NS(=O)(=O)c3ccc(F)cc3)cc2C1=O | x | x | n | x | x
NS(=O)(=O)c1ccc(CCNC(=O)COC(=O)c2ccc([N+](=O)[O-])o2)cc1 | n | n | x | n | n
COc1ccc(N/N=C(\C#N)C(=N)N2CCCCC2)cc1 | n | n | x | 49 | n
C/C=C/c1ccc([C@@H]2[C@H](CO)N(C(=O)NCCC)[C@H]2CNC(=O)C2CCC2)cc1 | x | x | n | x | x
CC1CN(C(=O)/C=C/c2ccc([N+](=O)[O-])s2)CC(C)O1 (configuration not stated) | n | n | x | 40 | n
C[C@H](CO)N1C[C@H](C)[C@H](CN(C)CC2CCCC2)Oc2ncc(C#Cc3ccccn3)cc2C1=O | x | x | n | x | x
C[C@H](CO)N1C[C@H](C)[C@@H](CN(C)CC2CCOCC2)Oc2ncc(C#Cc3ccccc3)cc2C1=O | x | x | n | x | x
Oc1ccc(Cl)cc1/C=C/c1ccc2cccc(O)c2n1 | n | n | 140 | n | n
O=C(NNc1ccccc1)/C(=C\c1cccnc1)NC(=O)c1ccccc1 | n | n | x | 73.1 | n
